The source made the active and inactive calls. The calls are words filed in the database; no cut-off is given here.
Experiments:
[1] = target: Aldo-keto reductase family 1 member B1 (Homo sapiens, UniProt P15121); assay: Inhibition of human recombinant N-terminus His6-tagged AKR1B1 expressed in Escherichia coli BL21 DE3 assessed as pyridine-3-aldehyde reduction by spectrometric analysis
[2] = target: T1, Aldo-keto reductase family 1 member B10 (Homo sapiens, UniProt O60218); assay: Inhibition of human recombinant N-terminus His6-tagged AKR1B10 expressed in Escherichia coli BL21 DE3 assessed as pyridine-3-aldehyde reduction by spectrometric analysis
In short: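 Purified recombinant 6-His AKR1B10 was assayed at 25 °C in 0.1 M potassium phosphate, pH 7.4, with 0.1 mM NADPH and 0.2 mM pyridine-3-aldehyde. Reductase rate was followed as NADPH absorbance change at 340 nm. IC50 is the mean of at least three determinations.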
Target sequence in this assay (O60218 whole entry): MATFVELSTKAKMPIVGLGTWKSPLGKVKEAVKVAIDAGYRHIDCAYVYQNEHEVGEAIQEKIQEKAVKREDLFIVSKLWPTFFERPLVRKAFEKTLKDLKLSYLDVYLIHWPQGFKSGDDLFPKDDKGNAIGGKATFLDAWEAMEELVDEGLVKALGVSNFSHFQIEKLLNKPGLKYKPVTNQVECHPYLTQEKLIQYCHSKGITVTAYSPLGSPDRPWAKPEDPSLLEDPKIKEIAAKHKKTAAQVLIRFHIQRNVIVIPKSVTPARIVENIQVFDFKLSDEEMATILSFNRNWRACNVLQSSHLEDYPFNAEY

Homo sapiens = organism: Homo sapiens; assay: Selectivity ratio of IC50 for human recombinant N-terminus His6-tagged AKR1B1 to IC50 for human recombinant N-terminus His6-tagged AKR1B10
In short: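 IC50 values for purified recombinant AKR1B1 and AKR1B10 were each determined at 25 °C in 0.1 M potassium phosphate, pH 7.4, with 0.1 mM NADPH and 0.2 mM pyridine-3-aldehyde, by NADPH absorbance at 340 nm. Each IC50 is the mean of at least three determinations. The ratio is AKR1B1 IC50 over AKR1B10 IC50.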

U-937 [3] = assay: Growth inhibition of human U937 cells at 0.2 uM by trypan blue dye exclusion assay; format: functional, cell-based
HeLa [4] = assay: Growth inhibition of human HeLa cells at 0.2 uM by trypan blue dye exclusion assay; format: functional, cell-based
U-937 [5] = assay: Growth inhibition of AKR1B10-overexpressing human U937 cells at 1 uM by trypan blue dye exclusion assay; format: functional, cell-based
In short: (§1)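 U937 cells were transiently transfected with pGW1 plasmid carrying AKR1B10 cDNA and resuspended in fresh growth medium. They were seeded at 5 × 10⁴ cells/ml and treated with inhibitor for 0, 24, 48 and 72 h. Viable cells were counted by trypan blue exclusion.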

HeLa [6] = assay: Cytotoxicity against human HeLa cells after 24 hrs by trypan blue dye exclusion assay; format: functional; details: read-out: LD50 (the source's name)
[7] = target: T1, Aldo-keto reductase family 1 member B10; assay: Competitive inhibition at human recombinant N-terminus His6-tagged AKR1B10 expressed in Escherichia coli BL21 DE3 assessed as inhibition of NADP+ linked geraniol oxidation by fluorescence analysis
Target sequence in this assay (O60218 whole entry): as above

[8] = target: Aldo-keto reductase family 1 member B10 (Homo sapiens, UniProt O60218, S304A); assay: Competitive inhibition at human recombinant N-terminus His6-tagged AKR1B10 Ser304Ala mutant expressed in Escherichia coli BL21 DE3 assessed as inhibition of NADP+ linked geraniol oxidation by fluorescence analysis
[9] = target: T1, Aldo-keto reductase family 1 member B10; details: HeLa, 0.2 uM
Target sequence in this assay (O60218 whole entry, looked up): as the sequence (O60218 whole entry) above

[10] = target: Aldo-keto reductase family 1 member B10 (Homo sapiens, UniProt O60218, Q114T); assay: Competitive inhibition at human recombinant N-terminus His6-tagged AKR1B10 Gln114Thr mutant expressed in Escherichia coli BL21 DE3 assessed as inhibition of NADP+ linked geraniol oxidation by fluorescence analysis
[11] = target: T1, Aldo-keto reductase family 1 member B10; assay: Competitive inhibition at human recombinant N-terminus His6-tagged AKR1B10 expressed in Escherichia coli BL21 DE3 assessed as inhibition of NADP+ linked geraniol oxidation by fluorescence analysis
In short: (§2)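 Recombinant wild-type or mutant AKR1B10 with N-terminal 6-His tag was expressed in E. coli BL21(DE3) pLysS and purified to homogeneity. The Phe123Ala mutant was made by site-directed mutagenesis. Kinetics used NADP+-linked geraniol oxidation, read by NADPH fluorescence (ex 340/em 455 nm) at 25 °C. Five substrate concentrations (0.5–5 × Km) were run with saturating coenzyme. Ki is the mean of at least three determinations.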
Target sequence in this assay (O60218 whole entry): as above

[12] = target: Aldo-keto reductase family 1 member B10 (Homo sapiens, UniProt O60218, Q303S); assay: Competitive inhibition at human recombinant N-terminus His6-tagged AKR1B10 Gln303Ser mutant expressed in Escherichia coli BL21 DE3 assessed as inhibition of NADP+ linked geraniol oxidation by fluorescence analysis
U-937 [13] = assay: Growth inhibition of AKR1B10-overexpressing human U937 cells at 0.2 uM by trypan blue dye exclusion assay; format: functional, cell-based; in short: as §1
[14] = target: Aldo-keto reductase family 1 member B10 (Homo sapiens, UniProt O60218, W220Y); assay: Competitive inhibition at human recombinant N-terminus His6-tagged AKR1B10 Trp220Tyr mutant expressed in Escherichia coli BL21 DE3 assessed as inhibition of NADP+ linked geraniol oxidation by fluorescence analysis
[15] = target: T2, Aldo-keto reductase family 1 member A1 (Homo sapiens) (UniProt P14550); assay: Inhibition of human AKR1A1 at 30 uM
T2 sequence (whole entry): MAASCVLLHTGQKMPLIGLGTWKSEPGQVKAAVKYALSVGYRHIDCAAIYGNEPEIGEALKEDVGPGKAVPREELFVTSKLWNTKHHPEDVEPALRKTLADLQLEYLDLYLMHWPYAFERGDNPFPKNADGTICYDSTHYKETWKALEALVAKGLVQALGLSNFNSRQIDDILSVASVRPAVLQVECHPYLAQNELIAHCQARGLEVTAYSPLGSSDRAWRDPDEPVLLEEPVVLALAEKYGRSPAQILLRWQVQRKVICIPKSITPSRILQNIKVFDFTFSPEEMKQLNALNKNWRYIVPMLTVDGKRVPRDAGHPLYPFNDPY

[16] = target: Aldo-keto reductase family 1 member B10 (Homo sapiens, UniProt O60218, Q303S/V301L); assay: Competitive inhibition at human recombinant N-terminus His6-tagged AKR1B10 Val301Leu/Gln303Ser double mutant expressed in Escherichia coli BL21 DE3 assessed as inhibition of NADP+ linked geraniol oxidation by fluorescence analysis
[17] = target: Aldo-keto reductase family 1 member B10 (Homo sapiens, UniProt O60218, F123A); assay: Competitive inhibition at human recombinant N-terminus His6-tagged AKR1B10 Phe123Ala mutant expressed in Escherichia coli BL21 DE3 assessed as inhibition of NADP+ linked geraniol oxidation by fluorescence analysis; in short: as §2
[18] = target: T1, Aldo-keto reductase family 1 member B10; assay: Inhibition of AKR1B10-mediated farnesal metabolism in human HeLa cells preincubated for 2 hrs measured after 6 hrs following [1-14C]farnesol addition; format: cell-based
In short: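 HeLa cells were transfected with pGW1-AKR1B10 and pretreated with inhibitor at a range of concentrations for 2 h. They were then incubated with [1-¹⁴C]farnesol for 6 h, and reduction of the resulting farnesal was analysed. Percent inhibition is the mean of duplicate experiments.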
Target sequence in this assay (O60218 whole entry): as the sequence (O60218 whole entry) above

[19] = target: Aldo-keto reductase family 1 member B10 (Homo sapiens, UniProt O60218, V301L); assay: Competitive inhibition at human recombinant N-terminus His6-tagged AKR1B10 Val301Leu mutant expressed in Escherichia coli BL21 DE3 assessed as inhibition of NADP+ linked geraniol oxidation by fluorescence analysis
Chain of Aldo-keto reductase family 1 member B10 (Homo sapiens, UniProt O60218, V301L) (O60218 whole entry V301L): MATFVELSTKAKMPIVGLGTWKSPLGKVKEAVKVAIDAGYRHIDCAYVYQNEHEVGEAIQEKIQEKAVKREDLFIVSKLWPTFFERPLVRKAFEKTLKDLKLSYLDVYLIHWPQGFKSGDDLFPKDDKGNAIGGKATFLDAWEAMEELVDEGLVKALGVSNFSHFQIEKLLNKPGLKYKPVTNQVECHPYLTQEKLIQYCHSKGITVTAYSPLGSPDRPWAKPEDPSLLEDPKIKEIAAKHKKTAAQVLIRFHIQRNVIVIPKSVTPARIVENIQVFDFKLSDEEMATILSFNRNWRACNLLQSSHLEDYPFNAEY

Chain of Aldo-keto reductase family 1 member B10 (Homo sapiens, UniProt O60218, Q303S/V301L) (O60218 whole entry V301L/Q303S): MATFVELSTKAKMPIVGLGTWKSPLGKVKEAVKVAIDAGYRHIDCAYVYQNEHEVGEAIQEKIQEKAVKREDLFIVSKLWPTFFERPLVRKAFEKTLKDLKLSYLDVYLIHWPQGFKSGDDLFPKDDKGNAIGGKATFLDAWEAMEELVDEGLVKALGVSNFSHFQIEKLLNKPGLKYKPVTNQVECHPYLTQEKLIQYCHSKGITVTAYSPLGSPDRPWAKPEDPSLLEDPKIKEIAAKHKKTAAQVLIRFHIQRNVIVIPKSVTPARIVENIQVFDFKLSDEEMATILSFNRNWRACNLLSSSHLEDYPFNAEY
Chain of Aldo-keto reductase family 1 member B10 (Homo sapiens, UniProt O60218, S304A) (O60218 whole entry S304A): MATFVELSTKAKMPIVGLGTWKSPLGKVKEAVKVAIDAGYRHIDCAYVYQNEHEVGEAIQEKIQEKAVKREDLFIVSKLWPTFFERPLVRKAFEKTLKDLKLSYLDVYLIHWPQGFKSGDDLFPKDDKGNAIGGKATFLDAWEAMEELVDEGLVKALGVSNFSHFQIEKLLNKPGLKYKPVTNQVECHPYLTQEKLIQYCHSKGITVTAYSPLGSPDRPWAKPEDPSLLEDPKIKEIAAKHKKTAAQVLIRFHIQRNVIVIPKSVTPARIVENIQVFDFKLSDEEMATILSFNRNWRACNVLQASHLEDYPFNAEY
Chain of Aldo-keto reductase family 1 member B10 (Homo sapiens, UniProt O60218, Q114T) (O60218 whole entry Q114T): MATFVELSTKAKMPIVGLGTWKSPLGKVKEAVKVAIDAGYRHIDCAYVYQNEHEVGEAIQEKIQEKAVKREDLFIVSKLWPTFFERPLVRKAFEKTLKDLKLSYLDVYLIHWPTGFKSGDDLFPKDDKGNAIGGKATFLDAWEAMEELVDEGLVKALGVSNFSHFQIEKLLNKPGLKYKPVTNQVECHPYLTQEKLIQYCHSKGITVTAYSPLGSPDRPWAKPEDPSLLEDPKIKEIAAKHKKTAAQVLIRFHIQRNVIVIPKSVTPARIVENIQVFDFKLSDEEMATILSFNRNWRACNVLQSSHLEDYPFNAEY
Chain of Aldo-keto reductase family 1 member B10 (Homo sapiens, UniProt O60218, W220Y) (O60218 whole entry W220Y): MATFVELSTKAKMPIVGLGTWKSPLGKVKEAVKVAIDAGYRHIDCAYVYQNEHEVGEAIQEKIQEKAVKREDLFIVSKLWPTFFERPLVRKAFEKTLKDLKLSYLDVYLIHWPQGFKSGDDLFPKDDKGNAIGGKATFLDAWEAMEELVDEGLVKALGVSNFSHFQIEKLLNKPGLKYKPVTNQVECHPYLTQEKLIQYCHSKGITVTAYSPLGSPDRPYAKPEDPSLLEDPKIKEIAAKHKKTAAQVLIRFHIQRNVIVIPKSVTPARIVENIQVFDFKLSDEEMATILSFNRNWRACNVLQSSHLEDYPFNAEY
Chain of Aldo-keto reductase family 1 member B10 (Homo sapiens, UniProt O60218, Q303S) (O60218 whole entry Q303S): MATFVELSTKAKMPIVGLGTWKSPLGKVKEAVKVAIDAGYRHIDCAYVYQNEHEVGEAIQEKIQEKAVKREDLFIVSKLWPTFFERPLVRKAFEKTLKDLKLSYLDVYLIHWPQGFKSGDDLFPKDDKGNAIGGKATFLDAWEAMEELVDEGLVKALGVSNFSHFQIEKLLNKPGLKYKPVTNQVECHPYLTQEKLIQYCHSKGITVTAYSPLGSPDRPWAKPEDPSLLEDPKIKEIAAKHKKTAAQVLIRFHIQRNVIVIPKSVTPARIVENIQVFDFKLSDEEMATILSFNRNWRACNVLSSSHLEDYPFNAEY
Chain of Aldo-keto reductase family 1 member B10 (Homo sapiens, UniProt O60218, F123A) (O60218 whole entry F123A): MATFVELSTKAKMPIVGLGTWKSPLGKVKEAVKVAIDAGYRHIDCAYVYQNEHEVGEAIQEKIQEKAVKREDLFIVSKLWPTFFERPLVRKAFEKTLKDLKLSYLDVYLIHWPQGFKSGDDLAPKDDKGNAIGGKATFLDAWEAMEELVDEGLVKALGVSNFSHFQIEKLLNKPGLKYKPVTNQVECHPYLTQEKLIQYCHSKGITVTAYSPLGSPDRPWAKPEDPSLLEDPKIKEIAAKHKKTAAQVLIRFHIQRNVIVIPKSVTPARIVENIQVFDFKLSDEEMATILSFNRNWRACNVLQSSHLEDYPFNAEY

Row | SMILES | IC50 [1] [µM] | IC50 [2] [nM] | Ratio IC50 (Homo sapiens) | further results
1 | O=C(/C=C/c1ccc(O)cc1)OCc1ccccc1 | 2.2 | 130 | 17 | 
2 | O=C(/C=C/c1ccc(O)c(O)c1)O[C@@H]1C[C@](O)(C(=O)O)C[C@@H](OC(=O)/C=C/c2ccc(O)c(O)c2)[C@H]1O (relative stereo) | 0.088 | 130 |  | 
3 | O=C(/C=C/c1ccc(O)c(O)c1)O[C@@H]1C[C@](O)(C(=O)O)C[C@@H](O)[C@H]1O (relative stereo) [CHLOROGENIC ACID] |  | 7900 |  | 
4 | O=C(/C=C/c1ccc(O)c(O)c1)O[C@@H]1[C@H](O)C[C@@](O)(C(=O)O)C[C@H]1OC(=O)/C=C/c1ccc(O)c(O)c1 (relative stereo) |  | 240 |  | 
5 | O=C(/C=C/c1ccc(O)c(O)c1)OCCc1ccccc1 [CAFFEIC ACID PHENETHYL ESTER] | 0.57 | 80 | 7 | growth inhibition (GI) (U-937 [3]): inactive; growth inhibition (GI) (HeLa [4]): inactive; growth inhibition (GI) (U-937 [5]): Active; CC50 (HeLa [6]): 56 µM; Ki [7]: 46 nM
6 | O=C(O)/C=C/c1ccc(O)c(O)c1 [CAFFEIC ACID] |  | 90000 |  | 
7 | O=C(/C=C/c1ccccc1)OCCc1ccccc1 [PHENETHYL CINNAMATE] | 23 | 18000 | 1 | 
8 | CC(C)=CCc1cc(/C=C/C(=O)O)cc(CC=C(C)C)c1O [ARTEPILLIN] | 23 | 53000 |  | 
9 | CC(C)OC(=O)/C=C/c1ccc(O)cc1 [ISOPROPYL 3-(4-HYDROXYPHENYL)ACRYLATE] | 6.1 | 920 | 7 | 
10 | COc1cc(O)ccc1/C=C/C(=O)OCCCc1cccc(O)c1 | 4.9 | 6.2 | 790 | Ki [8]: 3.5 nM; growth inhibition (GI) (U-937 [3]): inactive; inhibition [9]: Active; growth inhibition (GI) (HeLa [4]): inactive; Ki [10]: 7.6 nM; CC50 (HeLa [6]): 36 µM; Ki [11]: 2.6 nM; Ki [12]: 7.1 nM; growth inhibition (GI) (U-937 [13]): Active; Ki [14]: 15 nM; inhibition [15]: inactive; Ki [16]: 23 nM; Ki [17]: 5.1 nM; IC50 [18]: 300 nM; Ki [19]: 5.8 nM
11 | CC(C)=CCc1cc(/C=C/C(=O)O)ccc1O [DRUPANIN] | 38 | 49000 |  | 
12 | O=C(O)/C=C/c1ccc(O)cc1 [COUMARIC ACID] | 76 | 63000 |  | 

Further lines, with some results ahead:

Row | IC50 [1] [µM] | IC50 [2] [nM] | Ratio IC50 (Homo sapiens) | SMILES | further results
13 | 1.1 | 21 | 52 | O=C(/C=C/c1ccc(O)cc1)OCCCc1ccccc1 | 
14 | 41 | 3100 | 13 | O=C(/C=C/c1cccc(O)c1)OCCCc1ccccc1 | 
15 | 0.4 | 210 | 2 | O=C(/C=C/c1ccc(O)c(O)c1)OCc1ccccc1 [BENZYL CAFFEATE] | 
16 | 11 | 23 | 478 | COc1cc(O)ccc1/C=C/C(=O)OCCCc1ccc(O)cc1 | 
17 | 2.2 | 69 | 31 | O=C(/C=C/c1ccc(O)cc1)OCCc1ccccc1 | 
18 | 7.2 | 13 | 554 | COc1cc(O)ccc1/C=C/C(=O)OCCc1ccccc1 | 
19 | 3.2 | 14 | 229 | COc1cc(O)ccc1/C=C/C(=O)OCCc1ccc(O)cc1 | 
20 | 9.5 | 17 | 558 | COc1cc(O)ccc1/C=C/C(=O)OCCc1ccccc1O | 
21 | 11 | 16 | 688 | COc1cc(O)ccc1/C=C/C(=O)OCCCc1ccccc1 | 
22 | 73 | 19000 | 4 | O=C(/C=C/c1cccc(O)c1)OCCc1ccccc1 | 
23 | 6.9 | 9 | 766 | COc1cc(O)ccc1/C=C/C(=O)OCCCc1ccccc1O | 
24 | 7.3 | 13 | 562 | COc1cc(O)ccc1/C=C/C(=O)OCCc1cccc(O)c1 | 
